Test results reported in ChEMBL document CHEMBL4321861, “An Underlying Mechanism of Dual Wnt Inhibition and AMPK Activation: Mitochondrial Uncouplers Masquerading as Wnt Inhibitors” (J Med Chem, 2019).
Active and inactive are the calls of the source. No cut-off for these calls is given here.

Assays:
[1] = system: LS174T; assay: Induction of mitochondrial dysfunction in human LS174T cells assessed as increase in glycolytic ATP production at 3 uM by Seahorse XF real-time assay; conditions: Mitochondria
Outline: (§1)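 About 3×10^4 cells seeded per well in XF96 plates. Next day medium switched to Seahorse XF medium with 25 mM glucose and 1 mM pyruvate. Compound given at 3 μM in DMSO; FCCP 1 μM as reference. Mitochondrial and glycolytic ATP production rates measured by XF Real-Time ATP Rate Assay.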

[2] = molecular target: T1, AMP-activated protein kinase, AMPK (Homo sapiens) (UniProt P54646+O43741+P54619+Q9UGJ0+Q9Y478+Q13131+Q9UGI9); assay: Activation of AMPK in human LS174T cells assessed as […] phosphorylation at S79 residue at 3 uM measured within 15 mins by Western blot analysis; type: cell-based
Outline: (§2)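 Cells lysed in 50 mM HEPES, 100 mM NaCl, 2 mM EDTA, 1% glycerol, 50 mM NaF, 1 mM Na3VO4, 1% Triton X-100 with protease inhibitors. Western blot probed for total and phospho-AMPK and total and phospho-ACC, with actin loading control. Compounds given in DMSO. At least three independent repeats.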

[3] = molecular target: T1, AMP-activated protein kinase, AMPK (Homo sapiens); assay: Activation of AMPK in human LS174T cells assessed as increase in AMPK phosphorylation at T172 residue at 3 uM measured within 15 mins by Western blot analysis; type: cell-based; outline: as §2
[4] = system: DLD-1; assay: Uncoupling of mitochondrial oxidative phosphorylation in human DLD1 cells assessed as increase in oxygen consumption rate at 3 uM in presence of oligomycin A by seahorse XFe96 analyser based assay; conditions: Mitochondria
Outline: (§3)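 DLD-1 cells, about 3×10^4 per XF96 well, in XF medium with 25 mM glucose and 1 mM pyruvate. Mito stress sequence: oligomycin A 1 μM, then test compound 3 μM in DMSO in place of FCCP (FCCP 1 μM as control), then rotenone/antimycin A 1 μM each. Oxygen consumption rate recorded.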

[5] = system: Liver; assay: Uncoupling of mitochondrial oxidative phosphorylation in mouse liver mitochondria assessed as increase in oxygen consumption rate in presence of oligomycin A by seahorse XFe96 analyser based assay
Outline: (§4)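 Mouse liver mitochondria isolated by differential centrifugation in mannitol/sucrose/HEPES/EGTA buffer, pH 7.2. Loaded at 6 μg/well in KCl/HEPES/MgCl2/KH2PO4 respiration buffer, pH 7.2, at 37 °C. OCR measured on XFe96.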

[6] = system: LS174T; assay: Inhibition of LiCl-induced Wnt signaling in human LS174T cells assessed as reduction in beta-catenin accumulation; type: cell-based
[7] = system: DLD-1; assay: Induction of mitochondrial dysfunction in human DLD1 cells assessed as increase in glycolytic ATP production at 3 uM by Seahorse XF real-time assay; conditions: Mitochondria; outline: as §1
[8] = system: LS174T; assay: Induction of mitochondrial dysfunction in human LS174T cells assessed as reduction in mitochondrial ATP production at 3 uM by Seahorse XF real-time assay; conditions: Mitochondria; outline: as §1
[9] = system: DLD-1; assay: Induction of mitochondrial dysfunction in human DLD1 cells assessed as reduction in mitochondrial ATP production at 3 uM by Seahorse XF real-time assay; conditions: Mitochondria; outline: as §1
[10] = system: LS174T; assay: Induction of mitochondrial membrane potential disruption in human LS174T cells measured after 2 hrs by TMRM staining based fluorescence microscopic analysis; conditions: Mitochondria
Outline: (§5)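 Cells grown one day in 24-well plates: DLD-1 in DMEM + 10% serum, LS174T in RPMI1640 + 5% serum. Treated 2 h with compound in DMSO or DMSO, then stained with 100 nM TMRM for 15 min. Rinsed once with PBS and imaged by fluorescence microscopy at 568 nm.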

[11] = system: DLD-1; assay: Induction of mitochondrial membrane potential disruption in human DLD1 cells measured after 2 hrs by TMRM staining based fluorescence microscopic analysis; conditions: Mitochondria; outline: as §5
[12] = system: DLD-1; assay: Uncoupling of mitochondrial oxidative phosphorylation in human DLD1 cells at 3 uM in presence of oligomycin A by seahorse XFe96 analyser based assay; conditions: Mitochondria; outline: as §3
[13] = system: DLD-1; assay: Inhibition of mitochondrial oxidative phosphorylation in human DLD1 cells assessed as reduction in oxygen consumption rate by seahorse XFe96 analyser based assay; conditions: Mitochondria
Outline: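 DLD-1 cells, ~3×10^4 per well, seeded a day ahead; medium switched to Seahorse XF modified medium with 25 mM glucose and 1 mM pyruvate. Mitochondrial stress test: 1 μM oligomycin A, test compound in DMSO in place of FCCP, then 1.0 μM rotenone plus 1.0 μM antimycin A. OCR recorded; ATP production rate by real-time ATP rate assay.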

[14] = organism: Homo sapiens; assay: Inhibition of Wnt in human SW620 cells assessed as reduction in cyclin-D1 expression at 1 uM by Western blot analysis; type: cell-based
Outline: (§6)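 Colorectal cancer cells (DLD-1, LS174T, SW620) treated with a compound dose series in DMSO. Lysates immunoblotted for Axin2, c-Myc and cyclin D1. At least three independent repeats.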

[15] = system: DLD-1; assay: Cytotoxicity against human DLD1 cells assessed as reduction in cell viability by Vi-Cell XR cell viability analyzer-based assay; type: functional
Outline: (§7)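 Colon cancer cells plated at 3.5×10^4 per well in 12-well plates. LS174T were in EMEM + 10% FBS; DLD-1 were in DMEM + 10% FBS. After 24 h, compound in DMSO added (DMSO control). Cell number and viability counted on a Vi-Cell XR analyzer. Triplicate wells.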

[16] = organism: Homo sapiens; assay: Inhibition of Wnt in human DLD1 cells assessed as reduction in Axin2 expression at 1 to 3 uM by Western blot analysis; type: cell-based; outline: as §6
[17] = molecular target: T1, AMP-activated protein kinase, AMPK (Homo sapiens); assay: Activation of AMPK in human LS174T cells assessed as […] phosphorylation at S79 residue at 3 uM by Western blot analysis; type: cell-based; outline: as §2
[18] = organism: Homo sapiens; assay: Inhibition of Wnt in human DLD1 cells assessed as reduction in cyclin-D1 expression at 1 to 3 uM by Western blot analysis; type: cell-based; outline: as §6
[19] = system: LS174T; assay: Inhibition of Wnt in human LS174T cells assessed as reduction in c-Myc expression at 1 uM by Western blot analysis; type: cell-based; outline: as §6
[20] = system: LS174T; assay: Cytotoxicity against human LS174T cells assessed as reduction in cell viability by Vi-Cell XR cell viability analyzer-based assay; type: functional; outline: as §7
[21] = organism: Homo sapiens; assay: Inhibition of Wnt in human DLD1 cells assessed as reduction in c-Myc expression at 1 to 3 uM by Western blot analysis; type: cell-based; outline: as §6
[22] = organism: Homo sapiens; assay: Inhibition of Wnt in human SW620 cells assessed as reduction in Axin2 expression at 1 uM by Western blot analysis; type: cell-based; outline: as §6
[23] = system: HEK293; assay: Inhibition of LiCl-activated Wnt signaling in HEK293 cells at 3 uM in presence of AMPK inhibitor compound C by TOPFlash reporter gene assay; type: cell-based; conditions: Homo sapiens
Outline: (§8)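 Stable HEK293T Super 8xTOPFlash reporter line (pGL4.83 backbone, puromycin-selected), stimulated with 25 mM LiCl to stabilize β-catenin. Treated with compound in DMSO or DMSO. Luciferase read in 96- or 24-well format. AMPK inhibitor compound C used at 5 μM where applied. At least three independent repeats.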

[24] = system: HEK293; assay: Inhibition of LiCl-activated Wnt signaling in HEK293 cells at 0.3 to 3 uM by TOPFlash reporter gene assay; type: cell-based; conditions: Homo sapiens; outline: as §8
[25] = system: LS174T; assay: Inhibition of Wnt in human LS174T cells assessed as reduction in cyclin-D1 expression at 1 uM by Western blot analysis; type: cell-based; outline: as §6
[26] = system: LS174T; assay: Inhibition of Wnt in human LS174T cells assessed as reduction in Axin2 expression at 1 uM by Western blot analysis; type: cell-based; outline: as §6
[27] = system: HEK293; assay: Effect on FOP reporter expression in LiCl-induced HEK293T cells incubated for 24 hrs by luciferase reporter gene assay; type: functional, cell-based; conditions: Homo sapiens
Outline: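 HEK293T cells transiently transfected with Super 8x TOPFlash or 8x FOPFlash plus control Renilla reporter. Wnt signaling activated with LiCl or Wnt3A. Cells treated with DMSO or compound in DMSO. Luciferase activity read.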

[28] = organism: Homo sapiens; assay: Inhibition of Wnt in human SW620 cells assessed as reduction in c-Myc expression at 1 uM by Western blot analysis; type: cell-based; outline: as §6
[29] = molecular target: T1, AMP-activated protein kinase, AMPK (Homo sapiens); assay: Activation of AMPK in human LS174T cells assessed as increase in AMPK phosphorylation at T172 residue at 3 uM by Western blot analysis; type: cell-based; outline: as §2
[30] = system: HEK293; assay: Inhibition of LiCl-activated Wnt signaling in HEK293 cells by TOPFlash reporter gene assay; type: cell-based; conditions: Homo sapiens; outline: as §8
[31] = molecular target: T1, AMP-activated protein kinase, AMPK (Homo sapiens); assay: Activation of AMPK in human LS174T cells assessed as increase in AMPK phosphorylation at T172 residue by Western blot analysis; type: cell-based; outline: as §2
[32] = molecular target: T1, AMP-activated protein kinase, AMPK (Homo sapiens); assay: Activation of AMPK in human LS174T cells assessed as […] phosphorylation at S79 residue by Western blot analysis; type: cell-based; outline: as §2
[33] = system: HEK293; assay: Inhibition of LiCl-activated Wnt signaling in HEK293 cells at 3 uM by TOPFlash reporter gene assay; type: cell-based; conditions: Homo sapiens; outline: as §8
[34] = molecular target: T1, AMP-activated protein kinase, AMPK (Homo sapiens); assay: Activation of AMPK (unknown origin) assessed as […] phosphorylation at S79 residue at 3 uM by Western blot analysis; type: protein-complex assay; outline: as §2
[35] = molecular target: T1, AMP-activated protein kinase, AMPK (Homo sapiens); assay: Activation of AMPK (unknown origin) assessed as increase in AMPK phosphorylation at T172 residue at 3 uM by Western blot analysis; type: protein-complex assay; outline: as §2
[36] = system: Liver; assay: Uncoupling of mitochondrial oxidative phosphorylation in mouse liver mitochondria assessed as increase in oxygen consumption rate at 1 to 5 uM in presence of oligomycin A by seahorse XFe96 analyser based assay; outline: as §4

Cc1cc([N+](=O)[O-])ccc1NS(=O)(=O)c1cc(Cl)ccc1Cl
Activity [1]: Active | Activity [2]: Active | Activity [3]: Active | Activity [4]: Active | Activity [5]: Dose-dependent effect | inhibition [6]: Active | Activity [7]: Active | Activity [8]: Active | Activity [9]: Active | Activity [10]: Active | Activity [11]: Active | Activity [12]: Active

CCCCCCC1C(=O)O[C@H](C)[C@H](NC(=O)c2cccc(NC=O)c2O)C(=O)O[C@@H](C)[C@@H]1OC(=O)CC(C)C (stereo not given in full)
inhibition [13]: Active

O=C(Nc1ccc(C(F)(F)F)cc1)Nc1cc(F)c(F)c(F)c1
inhibition [14]: Active | IC50 [15]: 540 nM | inhibition [16]: Active | Activity [17]: Active | inhibition [18]: Active | inhibition [19]: Active | IC50 [20]: 550 nM | inhibition [21]: Active | inhibition [22]: Active | inhibition [23]: Active | inhibition [24]: Active | inhibition [25]: Active | inhibition [26]: Active | Activity [10]: Active | Activity [27]: inactive | Activity [11]: Active | inhibition [28]: Active | Activity [29]: Active

O=C1[C@H](Cc2ccc(O)cc2)N2C(=O)CCN(C(=O)NCc3ccccc3)[C@H]2CN1Cc1cccc2ccccc12
inhibition [30]: Active | Activity [31]: inactive | Activity [32]: inactive

CN(c1ccc([N+](=O)[O-])c2ccccc12)S(=O)(=O)c1cc(Cl)ccc1Cl
inhibition [33]: inactive | Activity [4]: inactive | Activity [34]: inactive | Activity [35]: inactive | Activity [36]: inactive

C=C(C)[C@H]1Cc2c(ccc3c2O[C@@H]2COc4cc(OC)c(OC)cc4[C@@H]2C3=O)O1
inhibition [13]: Active
